The source of these data is ChEMBL document CHEMBL1131580, “Antihyperglycemic activities of cryptolepine analogues: an ethnobotanical lead structure isolated from Cryptolepis sanguinolenta” (1998).

The subject of assay [1] is Mus musculus. The assay is described as follows: Food intake measured in genetically altered obese diabetic mice(db/db) at 30 mg/kg dose. Format: functional. The gist of the method: (§1)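 Obese diabetic C57BL/KS-db/db mice, single dose at t = 0, n = 8 per group (n = 5 for parent compound). Body weight recorded per mouse at 0 and 24 h; food intake reported as g/mouse/day. Vehicle used as negative control, metformin as positive control.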

The test system of assay [2] is 3T3-L1. The assay is described as follows: In vitro glucose transport activity in 3T3-LI adipocytes at 10 uM concentration. Format: functional, Mus musculus. The gist of the method:
(§2)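 Differentiated 3T3-L1 adipocytes, no added insulin, treated in triplicate for 18 h with compound at 3, 10 or 30 µM. Glucose transport expressed as % (relative to untreated); values are means of triplicate runs, significance by one-tailed independent Student's t-test.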

For assay [3], the system named is Mus musculus. The assay is described as follows: Mean body weight measured in genetically altered obese diabetic mice(db/db) at 30 mg/kg at 0 h postdose. In kind it is functional. In a few lines:
as §1

For assay [4], the system named is 3T3-L1. The assay is described as follows: In vitro glucose transport activity in 3T3-LI adipocytes at 30 uM concentration. In kind it is functional, Mus musculus. The gist of the method:
as §2

Assay [5] deals with Mus musculus. The assay is described as follows: Mean body weight measured in genetically altered obese diabetic mice(db/db) at 100 mg/kg at 0 hr postdose. Format: functional. In a few lines:
as §1

Assay [6] relates to Mus musculus. The assay is described as follows: Mean body weight measured in genetically altered obese diabetic mice(db/db) at 30 mg/kg at 24 h postdose. Format: functional. The gist of the method:
as §1

The subject of assay [7] is Mus musculus. The assay is described as follows: Food intake measured in genetically altered obese diabetic mice(db/db) at 100 mg/kg dose; 6 animals died. Format: functional.
Assay [8] has as its system Mus musculus. The assay is described as follows: Change in plasma glucose levels measured in genetically altered obese diabetic mice(db/db) at 100 mg/kg at 24 hr postdose. In kind it is functional.
Assay [9] has as its system Mus musculus. The assay is described as follows: Change in plasma glucose levels measured in genetically altered obese diabetic mice(db/db) at 30 mg/kg at 24 hr postdose. Format: functional.
Assay [10] relates to 3T3-L1. The assay is described as follows: In vitro glucose transport activity in 3T3-LI adipocytes at 3 uM concentration. In kind it is functional, Mus musculus. The gist of the method:
as §2

In assay [11] the test system is Mus musculus. The assay is described as follows: Mean body weight measured in genetically altered obese diabetic mice(db/db) at 100 mg/kg at 24 hr postdose. Format: functional. The gist of the method: as §1
For assay [12], the system named is Mus musculus. The assay is described as follows: Change in plasma glucose levels measured in genetically altered obese diabetic mice(db/db) at 30 mg/kg at 3 hr postdose. Format: functional.
Assay [13] concerns Mus musculus. The assay is described as follows: Change in plasma glucose levels measured in genetically altered obese diabetic mice(db/db) at 100 mg/kg at 3 hr postdose. Format: functional.
Assay [14] has as its system Mus musculus. The assay is described as follows: Food intake measured in genetically altered obese diabetic mice(db/db) at 100 mg/kg dose; 2 animals died. In kind it is functional.
The test system of assay [15] is Mus musculus. The assay is described as follows: Mean body weight measured in genetically altered obese diabetic mice(db/db) at 30 mg/kg at 24 hr postdose. In kind it is functional. In a few lines: as §1
The subject of assay [16] is Mus musculus. The assay is described as follows: Mean body weight measured in genetically altered obese diabetic mice(db/db) at 30 mg/kg at 0 hr postdose. In kind it is functional. The gist of the method:
as §1

For the molecule `CCCC[n+]1c2ccccc2cc2[nH]c3ccccc3c21.[Cl-]`, the values for the Food intake in the assay on Mus musculus [1] and in the assay on Mus musculus [7] were 6 g mouse-1 day-1 and 2.6 g mouse-1 day-1, respectively. Also, the Glucose transport in the assay on 3T3-L1 [2] came to 868%; with 3T3-L1 [4] it was 490%; with 3T3-L1 [10] it was 561%. For the same molecule, the Mean body weight with Mus musculus [3] is on record as 38.7 g mouse-1; with Mus musculus [5] it was 45.8 g mouse-1; in the assay on Mus musculus [6], 38.6 g mouse-1; in the assay with Mus musculus [11] it was 45.8 g mouse-1. In addition, the Change in the assay on Mus musculus [8] is -2.2%; in the assay with Mus musculus [9] it was -22%; in the assay on Mus musculus [12] it was 4%; in the assay with Mus musculus [13] it was -33.8%.

As for `CC[n+]1c2ccccc2cc2[nH]c3ccccc3c21.[Cl-]`, the values for the Food intake in the assay on Mus musculus [14] and in the assay on Mus musculus [1] were 1 g mouse-1 day-1 and 5.1 g mouse-1 day-1, respectively. Further, the Glucose transport turned out to be 228% in the assay on 3T3-L1 [2], 404% in the assay on 3T3-L1 [4] and 197% with 3T3-L1 [10]. Besides, the Mean body weight with Mus musculus [5] was 44.6 g mouse-1; with Mus musculus [11] it was 43.3 g mouse-1; in the assay on Mus musculus [15], 41.2 g mouse-1; in the assay on Mus musculus [16], 41.7 g mouse-1. For the same molecule, the Change in the assay with Mus musculus [8] is -26.5%; in the assay on Mus musculus [9], -4.1%; in the assay on Mus musculus [12], -7.7%; with Mus musculus [13], -23.2%.
